One block for each compound: values may come before it.
Columns and labels:
[1] = test system: three strains of S. aureus; assay: MIC summary over the three test strains; assay type: cell-based, Staphylococcus aureus
Method in brief: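 Broth microdilution MICs per CLSI guidelines, run in triplicate, for the test compound and a panel of comparator antimicrobials including linezolid. Tested against the three S. aureus isolates used in the study (one MSSA, one CA-MRSA, one HA-MRSA).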

[2] = Plasma protein-binding by ultrafiltration; assay type: in vitro ADME; conditions: mouse plasma, 0·1 to 2 μg/ml
[3] = Pharmacokinetics after single oral doses in MSSA-infected neutropenic mice; assay type: in vivo; conditions: for fAUC0–24: free drug
MSSA ATCC 29213 = assay: Neutropenic murine thigh infection model, efficacy and pharmacodynamics; assay type: in vivo, Staphylococcus aureus; conditions: oral, neutropenic mice, 24 hours
CA-MRSA = assay: Neutropenic murine thigh infection model, single-dose response; assay type: in vivo, Staphylococcus aureus; conditions: 24 hours
[4] = cited from earlier work
[5] = test system: CA-MRSA (No. 32, CDC type USA300, PVL-positive); assay: MIC by broth microdilution; assay type: cell-based; conditions: Staphylococcus aureus

- level of activity (MIC) greater than linezolid [1]: at least 500 fold
- level of activity (MIC) greater than other antibacterials tested [1]: at least 32 fold
- concentration dependence of protein binding [2]: no concentration-dependent binding
- fAUC0–24 ([3]; 5 mg/kg single oral dose): 113 ng·h/mL
- fAUC0–24 ([3]; 10 mg/kg single oral dose): 141 ng·h/mL
- fAUC0–24 ([3]; 30 mg/kg single oral dose): 160 ng·h/mL
- fAUC0–24 ([3]; 100 mg/kg single oral dose): 285 ng·h/mL
- PK profile (dose proportionality of fAUC, fCmax, Tmax) ([3]; single oral doses 2·5-100 mg/kg): non-linear exposures
SMILES: Cc1c(CN(C)C(=O)/C=C/c2cnc3c(c2)CCC(=O)N3)oc2ccccc12 [AFN-1252]
- doses giving reductions in total bacterial count of 1 log and greater compared to time 0 (MSSA ATCC 29213; MSSA): ≥ 20 mg/kg
- dose at which reduction in MSSA growth rate began (MSSA ATCC 29213): 5 mg/kg
- dose giving marked reduction in bacterial count relative to time 0 (CA-MRSA; single oral dose): ≥ 10 mg/kg
- permeability ([4]; BCS): high
- Biopharmaceutics Classification System class [4]: Class 2

- MIC [5]: > 16 µg/mL
SMILES: CCC[C@@H]1C[C@@H](C(=O)N[C@@H]([C@H]2O[C@H](SC)[C@H](O)[C@@H](O)[C@H]2O)[C@H](C)Cl)N(C)C1 [Clindamycin]

- MIC [5]: > 32 µg/mL
SMILES: CC[C@H]1OC(=O)[C@H](C)[C@@H](O[C@H]2C[C@@](C)(OC)[C@@H](O)[C@H](C)O2)[C@H](C)[C@@H](O[C@@H]2O[C@H](C)C[C@H](N(C)C)[C@H]2O)[C@](C)(O)C[C@@H](C)C(=O)[C@H](C)[C@@H](O)[C@]1(C)O [Erythromycin]

SMILES: CC(=O)NC[C@H]1CN(c2ccc(N3CCOCC3)c(F)c2)C(=O)O1 [Linezolid]
- effect on bacterial growth (CA-MRSA; 10 and 40 mg/kg single oral dose): some suppression of growth
- doses required to achieve consistent reductions in CFU (CA-MRSA; single oral dose): ≥ 100 mg/kg
